The source made the active and inactive calls. The calls are words filed in the database; no cut-off is given here. Bridge positions count the residues as written; N and C are the ends. Square brackets hold non-standard residues; d marks the D form. Peptide text beside a SMILES is read from it. * marks the point of attachment. X1 = O=C(/C=C/C=C/C=C/C=C/C=C/C(=O)*)NC1=C(O)CCC1=O; Pro(4R-Me) = C[C@H]1CN[C@H](C(=O)O)C1; NMeA = CN[C@@H](C)C(=O)O
Assays:
[1] = biological target: T1, ATP-dependent Clp protease proteolytic subunit (Escherichia coli (strain K12), UniProt P0A6G7); assay: Activation of Escherichia coli BLR (DE3) ClpP using Abz-DFAPKMALVPYNO2 as substrate assessed as degradation of substrate peptide preincubated for 15 mins followed by substrate addition measured every 30 mins for 2 hrs by fluorescence assay
Outline: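 His-tagged EcClpP, 25 nM tetradecamer, in 25 mM HEPES pH 7.5, 100 mM KCl, 5 mM MgCl2, 10% glycerol, 1 mM DTT. Preincubated with a concentration range of compound for 15 min at 30 °C, then 15 µM final decapeptide added. Read at 30 °C, ex 320/em 420 nm. DMSO-subtracted ΔRFU was fitted for apparent activation constant (Kapp).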

[2] = biological target: ATP-dependent Clp protease proteolytic subunit (Bacillus subtilis (strain 168)) (UniProt P80244); assay: Activation of Bacillus subtilis ClpP expressed in Escherichia coli BL21 (DE3) using beta casein as substrate at 25 uM preincubated for 15 mins followed by substrate addition measured every 30 mins by SDS-PAGE
Outline: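 Recombinant His-tagged BsClpP (Ni-NTA then gel filtration), 420 nM tetradecamer in 25 mM Tris-HCl pH 7.5, 100 mM KCl, preincubated with compound for 15 min at 37 °C. Bovine β-casein added to 7.5 µM final. Reactions quenched in Laemmli buffer at 80 °C after 5 min, 30 min, 1 h and/or 2 h. Loss of the β-casein band was followed on a 10% Bis-Tris SDS gel.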

[3] = biological target: T1, ATP-dependent Clp protease proteolytic subunit; assay: Activation of Escherichia coli BLR (DE3) ClpP using FITC-beta casein as substrate assessed as degradation of substrate peptide preincubated for 15 mins followed by substrate addition measured every 30 mins for 6 hrs by fluorescence assay
[4] = tested on: Bacillus; assay: Activation of Bacillus subtilis ClpP expressed in Escherichia coli BL21 (DE3) using FITC-beta casein as substrate assessed as degradation of substrate peptide at 25 uM preincubated for 15 mins followed by substrate addition measured every 30 mins for 6 hrs by fluorescence assay
[5] = biological target: ATP-dependent Clp protease proteolytic subunit (Escherichia coli (strain K12)) (UniProt P0A6G7); assay: Activation of Escherichia coli BLR (DE3) ClpP using bovine milk FITC-beta casein as substrate assessed as change in relative fluorescent units at 50 uM preincubated for 15 mins followed by substrate addition measured every 30 mins for 6 hrs by fluorescence assay
Outline: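 Single-concentration screen: 300 nM tetradecameric recombinant E. coli ClpP in 25 mM Tris-HCl pH 7.5, 100 mM KCl, preincubated with compound (50 µM) 15 min at 37 °C. FITC-β-casein added (final 1.92 µM). Kept at 37 °C; fluorescence (ex 485/em 538 nm) read every 30 min for 6 h. ΔRFU = well minus 1% DMSO well; hits had end-point above 22 500 RFU.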

[6] = biological target: ATP-dependent Clp protease proteolytic subunit (Escherichia coli (strain K12)) (UniProt P0A6G7); assay: Ratio of EC50 for Escherichia coli BLR (DE3) ClpP using FITC-beta casein as substrate to ratio of EC50 for Escherichia coli ClpP using Abz-DFAPKMALVPYNO2 as substrate
[7] = biological target: ATP-dependent Clp protease proteolytic subunit (Escherichia coli (strain K12)) (UniProt P0A6G7); assay: Activation of Escherichia coli BLR (DE3) ClpP using beta casein as substrate at 50 uM preincubated for 15 mins followed by substrate addition measured every 30 mins by SDS-PAGE; conditions: TDE = time-dependent effect
Outline: (§1)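 His-tagged ClpP (E. coli or B. subtilis) expressed with IPTG overnight at 25 °C and purified by Ni-NTA and gel filtration. 420 nM tetradecamer in 25 mM Tris-HCl pH 7.5, 100 mM KCl, preincubated with compound 15 min at 37 °C. Bovine β-casein added (final 7.5 µM). Quenched in Laemmli buffer at 5 min, 30 min, 1 h and/or 2 h. β-Casein band loss read on 10% Bis-Tris SDS-PAGE.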

[8] = biological target: ATP-dependent Clp protease proteolytic subunit (Bacillus subtilis (strain 168)) (UniProt P80244); assay: Activation of Bacillus subtilis ClpP expressed in Escherichia coli BL21 (DE3) using beta casein as substrate at 50 uM preincubated for 15 mins followed by substrate addition measured every 30 mins by SDS-PAGE; outline: as §1
[9] = tested on: Bacillus; assay: Activation of Bacillus subtilis ClpP expressed in Escherichia coli BL21 (DE3) using FITC-beta casein as substrate assessed as degradation of substrate peptide at 50 uM preincubated for 15 mins followed by substrate addition measured every 30 mins for 2 hrs by fluorescence assay
[10] = tested on: Escherichia coli; assay: Antibacterial activity against Escherichia coli M5418 harboring deltaacrB/deltaacrD/deltaacrEF::spc deltaemrBdeltaemrYdeltaentS::cam deltamacB deltamdtC deltamdtF mutant assessed as bacterial growth inhibition at 100 uM after 18 hrs by 2-fold dilution method; type: functional, organism-based
Outline: (§2)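 Broth dilution MIC: cells subcultured 1:100 in LB and grown to OD600 ~1.0. Inoculated at 10^5 cells/mL in LB with 2-fold increasing compound concentrations, up to 100 µM. Incubated 18 h at 37 °C; growth scored visually.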

[11] = tested on: Pseudomonas aeruginosa; assay: Antibacterial activity against Pseudomonas aeruginosa PAO1116 harboring deltamexAB-oprM/deltamexCD-oprj/deltamexEF-oprN/deltaJK/deltamexXY/deltatriABC mutant assessed as bacterial growth inhibition at 100 uM after 18 hrs by 2-fold dilution method; type: functional, organism-based; outline: as §2
[12] = biological target: T2, Beta-casein (Bos taurus) (UniProt P02666); assay: Intrinsic proteolytic activity against fluorescein isothiocyanate-conjugated bovine milk beta casein at 50 uM preincubated for 15 mins followed by substrate addition measured every 30 mins for 6 hrs by fluorescence assay
T2 sequence (whole entry): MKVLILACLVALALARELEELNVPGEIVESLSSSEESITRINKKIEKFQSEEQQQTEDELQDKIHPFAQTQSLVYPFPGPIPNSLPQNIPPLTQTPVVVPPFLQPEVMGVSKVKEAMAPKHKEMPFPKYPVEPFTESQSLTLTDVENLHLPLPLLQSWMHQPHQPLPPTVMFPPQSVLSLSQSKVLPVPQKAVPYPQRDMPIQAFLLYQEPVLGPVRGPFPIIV
Outline: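 Enzyme-free control: compound (50 µM) incubated with FITC-β-casein (1.92 µM) in 25 mM Tris-HCl pH 7.5, 100 mM KCl. Substrate cleavage read as fluorescence at 538 nm emission after 485 nm excitation.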

T1 sequence (P0A6G7 whole entry): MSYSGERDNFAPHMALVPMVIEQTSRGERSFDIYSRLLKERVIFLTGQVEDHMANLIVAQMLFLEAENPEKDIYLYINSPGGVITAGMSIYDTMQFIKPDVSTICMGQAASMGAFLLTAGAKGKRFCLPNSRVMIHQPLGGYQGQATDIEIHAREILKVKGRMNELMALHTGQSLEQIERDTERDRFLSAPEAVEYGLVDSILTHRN
Sequence of ATP-dependent Clp protease proteolytic subunit (Escherichia coli (strain K12)) (P0A6G7 whole entry): as above
Sequence of ATP-dependent Clp protease proteolytic subunit (Bacillus subtilis (strain 168)) (P80244 whole entry, looked up): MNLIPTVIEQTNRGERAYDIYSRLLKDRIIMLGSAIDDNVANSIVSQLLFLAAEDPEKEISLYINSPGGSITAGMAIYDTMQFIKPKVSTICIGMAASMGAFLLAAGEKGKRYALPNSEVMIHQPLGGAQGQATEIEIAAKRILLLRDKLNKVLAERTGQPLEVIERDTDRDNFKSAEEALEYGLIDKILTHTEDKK

Row | Compound | EC50 [1] [µM] | EC50 [3] [µM] | Activity [5] | further results
1 | CCOC(=O)[C@@H]1C(=O)C[C@@](O)(c2ccc(Br)cc2)C[C@H]1C=C(Cl)Cl | 25.4 | 22.2 |  | Activity [2]: inactive; Activity [4]: inactive
2 | C=CC(C)(C)[C@@]12Nc3c(ccc4c3C=CC(C)(C)O4)[C@]1(O)C[C@H]1C(=O)N3CCC[C@]3(O)C(=O)N12 |  |  | inactive | 
3 | CC1(C)C=Cc2c(ccc3c2NC(=O)[C@@]32C[C@@]34NC(=O)[C@]5(CCCN5C3=O)C[C@H]4C2(C)C)O1 |  |  | inactive | 
4 | CC1(C)C=Cc2c(ccc3c2[N+]([O-])=C2C3=C[C@@]34NC(=O)[C@]5(CCCN5C3=O)CC4C2(C)C)O1 (some centres not stated) |  |  | inactive | 
5 | CC1(C)C=Cc2c(ccc3c4c([nH]c23)C(C)(C)C2C[C@]35CCCN3C(=O)[C@@]2(C4)NC5=O)O1 (some centres not stated) |  |  | inactive | 
6 | CC1(C)C=Cc2c(ccc3c4c(n(O)c23)C(C)(C)C2C[C@]35CCCN3C(=O)[C@]2(NC5=O)C4=O)O1 (some centres not stated) |  |  | inactive | 
7 | C[C@@H]1C[C@H]2C(=O)OC[C@H](NC(=O)[C@H](Cc3ccccc3)NC(=O)/C=C/C=C/C=C/C=C/C=C/C(=O)NC3=C(O)CCC3=O)C(=O)N3CCC[C@H]3C(=O)N(C)[C@@H](C)C(=O)N[C@@H](C)C(=O)N2C1 (X1-FSP[NMeA]A[Pro(4R-Me)]; ester 2-C) | 0.1 | 1.2 |  | Ratio EC50 [6]: 10
8 | CC1(C)C=Cc2c(ccc3c2NC(=O)[C@@]32[C@H](O)[C@@]34NC(=O)[C@]5(CCCN5C3=O)C[C@H]4C2(C)C)O1 [SCLEROTIAMIDE] | 39.6 | 87.5 | 29900 RFU | Activity [7]: Tde; Activity [8]: inactive; Activity [9]: inactive; Activity [10]: inactive; Activity [11]: inactive; Ratio EC50 [6]: 2.2; Activity [12]: inactive
